Experimental data reported in ChEMBL document CHEMBL1123529, “Analogues of substance P. Peptides containing D-amino acid residues in various positions of substance P and displaying agonist or receptor selective antagonist effects” (1986).

What was measured:
[1] = molecular target: Substance-P receptor (Rattus norvegicus) (UniProt P14600); assay: Antagonistic activity against Substance P receptor in rat spinal cord at concentration of 50 uM.
[2] = molecular target: Substance-P receptor (Rattus norvegicus) (UniProt P14600); assay: Antagonistic activity against Substance P(6-11) receptor in rat spinal cord at concentration of 50 uM.
[3] = molecular target: Metabotropic glutamate receptor 3 (Rattus norvegicus) (UniProt P31422); assay: Antagonistic activity against Glutamate receptor in rat spinal cord at concentration of 5 uM.; assay type: functional, tissue-based
Procedure, shortened: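 Neonatal hemisectioned spinal cord from Wistar rats (Alderley Park strain, 2-7 days old), anaesthetised with intraperitoneal urethane (25% w/v, […]) and then decapitated. Cord superfused with oxygenated medium at 1 mL/min. Agonist (SP, SP(6-11), glutamate or carbachol) applied as 2-mL doses in the superfusate. Antagonist superfused for at least 15 min before agonists were retested. Read-out: % change in ventral root–cord DC potential response amplitude.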

[4] = molecular target: Substance-P receptor (Cavia porcellus) (UniProt P30547); assay: Antagonistic activity against Substance P(6-11) receptor in guinea pig ileum at concentration of 5 uM.; assay type: functional, tissue-based
Procedure, shortened: (§1)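 Distal ileum from Dunkin-Hartley guinea pigs (300-350 g, both sexes) in a Krebs organ bath at 37 °C, gassed with 95% O2/5% CO2. Agonist (SP or SP(6-11)) dose-response curves run on a 3-min cycle with 1-min contact, with and without antagonist. Dose ratio = agonist EC50 with antagonist / EC50 alone. At least two preparations per compound; ratios below 2 taken as insignificant.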

[5] = In vitro antagonistic activity against Substance P(6-11) in guinea pig ileum at concentration of 10 uM.; assay type: functional, Cavia porcellus
Procedure, shortened: (§2)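 Dose-response curves used a 3-min cycle with 1-min contact and washout, with SP or SP(6-11)-hexapeptide as agonist. Dose ratio is the agonist EC50 with antagonist divided by the EC50 alone. At least two preparations per compound; ratios under 2 were considered insignificant.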

[6] = In vitro antagonistic activity against Substance P on guinea pig ileum at concentration of 10 uM.; assay type: functional, Cavia porcellus
Procedure, shortened: as §2

[7] = molecular target: Substance-P receptor (Cavia porcellus) (UniProt P30547); assay: Antagonistic activity against Substance P receptor in guinea pig ileum at concentration of 5 uM.; assay type: functional, tissue-based
Procedure, shortened: as §1

[8] = molecular target: Substance-P receptor (Rattus norvegicus) (UniProt P14600); assay: Antagonistic activity against Substance P receptor in rat spinal cord at concentration of 5 uM.
[9] = molecular target: Substance-P receptor (Rattus norvegicus) (UniProt P14600); assay: Antagonistic activity against Substance P(6-11) receptor in rat spinal cord at concentration of 5 uM.
[10] = molecular target: Substance-P receptor (Cavia porcellus) (UniProt P30547); assay: Antagonistic activity against Substance P receptor in guinea pig ileum at concentration of 100 uM.; assay type: functional, tissue-based
Procedure, shortened: as §1

[11] = molecular target: Substance-P receptor (Cavia porcellus) (UniProt P30547); assay: Antagonistic activity against Substance P(6-11) receptor in guinea pig ileum at concentration of 100 uM.; assay type: functional, tissue-based
Procedure, shortened: as §1

[12] = molecular target: Substance-P receptor (Cavia porcellus) (UniProt P30547); assay: Evaluated in vitro for percent agonist activity in guinea pig ileum (substance P receptor); assay type: functional, tissue-based

Sequence of Substance-P receptor (Rattus norvegicus) (P14600 whole entry, looked up): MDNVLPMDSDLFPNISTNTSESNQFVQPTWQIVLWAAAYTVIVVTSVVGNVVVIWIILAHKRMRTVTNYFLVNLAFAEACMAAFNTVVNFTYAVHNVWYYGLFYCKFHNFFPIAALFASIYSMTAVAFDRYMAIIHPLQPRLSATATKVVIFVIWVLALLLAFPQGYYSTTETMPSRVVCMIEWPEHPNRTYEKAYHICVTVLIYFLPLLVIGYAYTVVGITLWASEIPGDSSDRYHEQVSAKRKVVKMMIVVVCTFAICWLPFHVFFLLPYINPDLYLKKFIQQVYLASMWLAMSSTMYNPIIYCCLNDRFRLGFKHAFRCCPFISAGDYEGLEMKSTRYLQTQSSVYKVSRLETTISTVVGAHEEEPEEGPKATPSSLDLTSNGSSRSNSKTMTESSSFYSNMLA
Sequence of Substance-P receptor (Cavia porcellus) (P30547 whole entry): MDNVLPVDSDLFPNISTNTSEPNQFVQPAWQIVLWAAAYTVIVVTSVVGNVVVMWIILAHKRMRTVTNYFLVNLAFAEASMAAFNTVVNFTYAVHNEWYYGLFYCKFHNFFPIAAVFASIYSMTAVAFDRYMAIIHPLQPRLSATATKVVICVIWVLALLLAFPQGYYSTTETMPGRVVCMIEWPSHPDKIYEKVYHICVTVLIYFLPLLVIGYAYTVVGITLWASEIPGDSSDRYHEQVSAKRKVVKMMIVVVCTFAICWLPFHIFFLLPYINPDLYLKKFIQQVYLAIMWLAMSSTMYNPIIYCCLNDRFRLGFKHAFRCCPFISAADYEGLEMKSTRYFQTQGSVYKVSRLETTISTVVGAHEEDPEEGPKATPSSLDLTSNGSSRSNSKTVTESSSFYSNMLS
Sequence of Metabotropic glutamate receptor 3 (Rattus norvegicus) (P31422 23-879 limits assumed): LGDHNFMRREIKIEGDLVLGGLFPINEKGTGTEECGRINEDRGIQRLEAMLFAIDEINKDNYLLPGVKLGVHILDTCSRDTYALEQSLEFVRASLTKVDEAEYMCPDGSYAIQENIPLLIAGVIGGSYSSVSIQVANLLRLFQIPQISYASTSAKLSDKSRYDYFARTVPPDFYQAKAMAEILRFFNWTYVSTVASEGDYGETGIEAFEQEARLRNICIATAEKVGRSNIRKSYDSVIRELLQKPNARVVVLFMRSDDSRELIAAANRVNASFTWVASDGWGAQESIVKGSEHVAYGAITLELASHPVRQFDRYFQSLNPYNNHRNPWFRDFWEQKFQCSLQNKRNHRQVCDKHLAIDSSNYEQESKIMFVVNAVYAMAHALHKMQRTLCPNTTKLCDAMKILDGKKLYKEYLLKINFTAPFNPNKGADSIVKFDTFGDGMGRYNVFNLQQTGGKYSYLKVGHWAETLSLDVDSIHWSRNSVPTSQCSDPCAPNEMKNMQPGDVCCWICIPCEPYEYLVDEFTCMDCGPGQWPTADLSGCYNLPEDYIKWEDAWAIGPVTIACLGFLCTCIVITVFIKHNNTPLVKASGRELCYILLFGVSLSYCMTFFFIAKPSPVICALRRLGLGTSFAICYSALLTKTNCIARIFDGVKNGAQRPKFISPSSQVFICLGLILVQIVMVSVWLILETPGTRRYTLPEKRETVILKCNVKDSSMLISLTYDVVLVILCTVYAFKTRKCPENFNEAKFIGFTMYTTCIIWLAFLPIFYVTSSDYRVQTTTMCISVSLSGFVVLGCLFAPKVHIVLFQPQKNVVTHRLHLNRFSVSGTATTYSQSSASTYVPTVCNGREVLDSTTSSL

Structure (SMILES)	Change in amplitude response [1]	Change in amplitude response [2]	Change in amplitude response [3]	Activity [4]	Activity [5]	Activity [6]	Activity [7]	Change in amplitude response [8]	Change in amplitude response [9]	Activity [10]	Activity [11]	SP [12]
CSCC[C@@H](NC(=O)[C@H](CC(C)C)NC(=O)[C@@H](Cc1c[nH]c2ccccc12)NC(=O)C(Cc1ccccc1)NC(=O)[C@@H](Cc1c[nH]c2ccccc12)NC(=O)[C@H](CCC(N)=O)NC(=O)[C@H](CCC(N)=O)NC(=O)C1CCCN1C(=O)[C@H](CCCCN)NC(=O)C1CCCN1C(=O)[C@@H](N)CCCN=C(N)N)C(=O)O (stereo in doubt)	16%	-100%	-20%	3.4 dose ratio	4.3 dose ratio	5.3 dose ratio	6.3 dose ratio	21%	-62%	–	–	–
COC(=O)[C@@H](CCSC)NC(=O)[C@H](CC(C)C)NC(=O)CNC(=O)[C@H](Cc1c[nH]c2ccccc12)NC(=O)[C@@H](Cc1c[nH]c2ccccc12)NC(=O)[C@H](CCC(N)=O)NC(=O)[C@H](CCC(N)=O)NC(=O)[C@@H]1CCCN1C(=O)[C@H](CCCCN)NC(=O)[C@@H]1CCCN1C(=O)[C@@H](N)CCCN=C(N)N	–	–	–	–	–	–	–	–	–	< 2 dose ratio	< 2 dose ratio	< 0.0001%
